This is an account of results in ChEMBL document CHEMBL5108061, “Lectin-Targeted Prodrugs Activated by Pseudomonas aeruginosa for Self-Destructive Antibiotic Release” (J Med Chem, 2022).

Series [1] has as its system Pseudomonas aeruginosa. Put plainly: Antibacterial activity against Pseudomonas aeruginosa PA14 assessed inhibition of bacterial growth incubated for 18 to 20 hrs by broth microdilution method. Particulars: time 18-20 hrs. The format is functional. Put shortly: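 Broth microdilution per EUCAST in Müller-Hinton broth II, no matrix preincubation. […] Inoculum from overnight LB-agar colonies adjusted to OD600 0.08–0.13, diluted 1:100, final 5 × 10^5 cfu/mL.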
In general terms: In broth dilution the organism is exposed to a series of concentrations in liquid medium.

A short description of series [2]: Drug uptake in human A549 cells assessed as intracellular accumulation at 10 ug/ml incubated for 15 to 60 mins by HPLC-MS/MS analysis. The format is ADME, cell-based. The note with it: time 15-60 min, dose 10 µg/ml. Put shortly:
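A549 cells grown to 95% confluence in DMEM/10% FCS, exposed to 10 μg/mL compound for 15, 30 and 60 min at 37 °C; washed twice with PBS, lysed in MeOH; medium, washes and extracts extracted with MeOH containing caffeine internal standard and quantified by HPLC-MS/MS against calibration/QC samples; technical duplicates, two biological replicates.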

Series [3] in a line: Stability in mouse plasma assessed as half life at 1 uM and measured upto 240 mins by HPLC-MS/MS analysis. The format is ADME, cell-free. Particulars: 4 h. A digest of the protocol: (§1)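 Compound at 1 μM final in prewarmed mouse or human plasma (pH 7.4), 37 °C, sampled at 0–240 min; extracted with acetonitrile containing caffeine internal standard; HPLC-MS/MS, peak area normalized to internal standard and time 0; procaine and procainamide controls; ≥3 independent repeats.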

Series [4] is described as follows: Metabolic stability in mouse liver microsomes assessed as half life at 100 uM preincubated for 5 mins followed by NADPH addition and measured upto 60 mins by HPLC-MS/MS analysis. The format is ADME, Microsome. Particulars: time 65 min. Put shortly:
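Thawed mouse liver microsomes (20 mg/mL stock) were pre-incubated with compound (100 μM stock) in 100 mM phosphate buffer for 5 min at 37 °C. Reactions were started with NADPH (20 mM stock) and run in triplicate at 37 °C with shaking. Samples taken at 0, 5, 15, 30 and 60 min were quenched with acetonitrile and analysed by HPLC-MS/MS. Peak areas were normalised to 0 min, and half-life came from linear regression.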
(In general: Liver microsomes are vesicles of endoplasmic reticulum, rich in cytochrome P450 enzymes.)

A short description of series [5]: Metabolic stability in mouse liver microsomes assessed as intrinsic clearance measured per mg protein at 100 uM preincubated for 5 mins followed by NADPH addition and measured upto 60 mins by HPLC-MS/MS analysis. The format is ADME, Microsome. The note with it: time 65 min, read-out: CLH. A digest of the protocol:
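Mouse liver microsomes (5 μL of 20 mg/mL) were mixed with 2 μL of 100 μM compound in 100 mM phosphate buffer and warmed 5 min at 37 °C. NADPH (10 μL of 20 mM) started the reaction, run in triplicate at 150 rpm. Samples were quenched with acetonitrile at 0–60 min and read by HPLC-MS/MS. Half-life came from linear regression of the 0-min-normalized areas, and CLint was derived from it.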

A short description of series [6]: Stability in human plasma assessed as half life at 1 uM and measured upto 240 mins by HPLC-MS/MS analysis. The format is ADME, cell-free. Particulars: 4 h. A digest of the protocol: as §1

SMILES strings stand for the structures.

Broadly, the MIC is the least concentration at which growth counts as inhibited. A higher MIC goes with a less susceptible organism. In general, half-life refers to how long it takes for the measured level to halve. `Cl.N[C@H]1CCN(c2cc3c(cc2F)c(=O)c(C(=O)O)cn3C2CC2)C1` displayed an MIC in series [1] of 0.027 µM. In addition, the Drug uptake in series [2] was found to be 2000 ng/mL. In addition, the t1/2 is greater than 4 h in series [3] and 2.25 h in series [6]. The half-life at 100 µM in series [4] is greater than 1 h. Also, in series [5], the microsomal CLint at 100 µM is less than 23 µL/min/mg.
